Measured values reported in ChEMBL document CHEMBL1143293, “5-Substituted pyrido[2,3-d]pyrimidine, an inhibitor against three receptor tyrosine kinases” (Bioorg Med Chem Lett, 2009).
Calls of active or inactive are those of the source. No cut-off for these calls is given here.

Columns and labels:
[1] = tested on: HUVEC; test: Inhibition of rhFGF2-induced HUVEC proliferation; assay type: functional, cell-based; conditions: Homo sapiens; for minimal effective concentration: read-out: MEC
How it was run: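 HUVEC proliferation was induced with recombinant human FGF-2 in the presence of compound. Inhibition was reported as IC50 (μM) and as the minimum effective concentration.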

[2] = target: Vascular endothelial growth factor receptor 2 (Homo sapiens, UniProt P35968); test: Inhibition of VEGFR2
Chain of Vascular endothelial growth factor receptor 2 (P35968 whole entry): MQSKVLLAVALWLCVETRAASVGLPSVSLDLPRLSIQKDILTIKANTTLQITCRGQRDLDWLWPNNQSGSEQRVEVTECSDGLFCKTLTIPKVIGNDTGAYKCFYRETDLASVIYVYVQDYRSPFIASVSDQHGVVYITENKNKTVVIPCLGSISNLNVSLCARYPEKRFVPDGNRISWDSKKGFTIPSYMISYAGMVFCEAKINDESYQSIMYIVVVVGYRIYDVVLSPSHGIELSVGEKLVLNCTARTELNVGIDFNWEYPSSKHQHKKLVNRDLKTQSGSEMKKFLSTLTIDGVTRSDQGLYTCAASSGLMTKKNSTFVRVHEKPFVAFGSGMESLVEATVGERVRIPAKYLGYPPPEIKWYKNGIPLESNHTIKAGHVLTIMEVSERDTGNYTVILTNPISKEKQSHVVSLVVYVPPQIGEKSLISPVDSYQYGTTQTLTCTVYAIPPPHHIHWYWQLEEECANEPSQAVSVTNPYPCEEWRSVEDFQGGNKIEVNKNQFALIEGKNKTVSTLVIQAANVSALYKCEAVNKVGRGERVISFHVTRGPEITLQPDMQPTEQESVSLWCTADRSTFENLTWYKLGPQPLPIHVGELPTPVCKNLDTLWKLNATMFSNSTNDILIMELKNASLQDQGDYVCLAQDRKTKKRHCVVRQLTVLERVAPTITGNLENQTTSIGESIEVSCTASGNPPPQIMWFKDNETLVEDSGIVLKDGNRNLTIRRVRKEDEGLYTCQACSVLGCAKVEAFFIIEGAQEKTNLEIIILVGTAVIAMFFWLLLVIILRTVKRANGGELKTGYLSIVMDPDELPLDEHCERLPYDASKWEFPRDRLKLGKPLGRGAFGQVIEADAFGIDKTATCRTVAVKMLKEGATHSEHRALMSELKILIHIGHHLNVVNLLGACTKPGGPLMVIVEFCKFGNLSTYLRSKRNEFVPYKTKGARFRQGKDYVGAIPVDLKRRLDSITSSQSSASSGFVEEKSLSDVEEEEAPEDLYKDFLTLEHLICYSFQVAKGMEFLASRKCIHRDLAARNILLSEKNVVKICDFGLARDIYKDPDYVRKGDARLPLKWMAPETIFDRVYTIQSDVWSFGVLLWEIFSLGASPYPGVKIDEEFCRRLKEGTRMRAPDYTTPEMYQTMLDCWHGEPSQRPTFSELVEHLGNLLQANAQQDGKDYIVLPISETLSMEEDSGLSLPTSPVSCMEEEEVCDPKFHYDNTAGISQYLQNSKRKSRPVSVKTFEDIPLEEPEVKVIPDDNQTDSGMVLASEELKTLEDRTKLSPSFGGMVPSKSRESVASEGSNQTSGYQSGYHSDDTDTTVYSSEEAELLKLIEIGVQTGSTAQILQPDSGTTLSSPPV

[3] = target: Platelet-derived growth factor receptor beta (Homo sapiens, UniProt P09619); test: Inhibition of PDGFRbeta
Chain of Platelet-derived growth factor receptor beta (P09619 whole entry): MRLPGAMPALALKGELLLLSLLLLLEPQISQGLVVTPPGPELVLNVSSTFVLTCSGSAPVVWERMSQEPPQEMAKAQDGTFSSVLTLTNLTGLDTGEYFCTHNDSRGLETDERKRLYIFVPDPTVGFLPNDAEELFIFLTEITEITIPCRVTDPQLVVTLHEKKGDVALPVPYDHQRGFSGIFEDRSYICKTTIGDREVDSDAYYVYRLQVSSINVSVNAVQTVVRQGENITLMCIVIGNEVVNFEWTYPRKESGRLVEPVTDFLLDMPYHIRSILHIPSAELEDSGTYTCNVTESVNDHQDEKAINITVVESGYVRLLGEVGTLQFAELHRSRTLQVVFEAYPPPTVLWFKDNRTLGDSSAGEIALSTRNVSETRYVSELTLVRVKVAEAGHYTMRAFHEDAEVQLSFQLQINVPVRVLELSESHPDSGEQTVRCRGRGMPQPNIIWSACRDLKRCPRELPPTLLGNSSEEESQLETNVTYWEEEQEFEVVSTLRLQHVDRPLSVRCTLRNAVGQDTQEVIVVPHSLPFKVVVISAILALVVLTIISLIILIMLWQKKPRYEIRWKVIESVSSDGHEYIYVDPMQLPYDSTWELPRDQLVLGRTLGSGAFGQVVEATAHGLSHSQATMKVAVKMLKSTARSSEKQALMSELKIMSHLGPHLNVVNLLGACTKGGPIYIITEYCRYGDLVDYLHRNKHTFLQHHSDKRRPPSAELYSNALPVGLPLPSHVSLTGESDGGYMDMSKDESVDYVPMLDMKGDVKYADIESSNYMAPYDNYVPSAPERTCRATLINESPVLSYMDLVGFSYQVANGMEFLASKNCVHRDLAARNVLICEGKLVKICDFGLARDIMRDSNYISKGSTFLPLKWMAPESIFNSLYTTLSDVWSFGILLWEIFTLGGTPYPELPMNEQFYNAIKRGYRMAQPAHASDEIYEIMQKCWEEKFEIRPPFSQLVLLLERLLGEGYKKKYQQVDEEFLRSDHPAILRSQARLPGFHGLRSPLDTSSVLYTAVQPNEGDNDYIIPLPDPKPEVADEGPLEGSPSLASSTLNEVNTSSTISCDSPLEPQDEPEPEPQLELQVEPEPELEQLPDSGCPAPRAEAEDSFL

[4] = target: Fibroblast growth factor receptor 1 (Homo sapiens, UniProt P11362); test: Inhibition of human FGFR1 expressed in insect cells by HTRF method
Chain of Fibroblast growth factor receptor 1 (P11362 whole entry): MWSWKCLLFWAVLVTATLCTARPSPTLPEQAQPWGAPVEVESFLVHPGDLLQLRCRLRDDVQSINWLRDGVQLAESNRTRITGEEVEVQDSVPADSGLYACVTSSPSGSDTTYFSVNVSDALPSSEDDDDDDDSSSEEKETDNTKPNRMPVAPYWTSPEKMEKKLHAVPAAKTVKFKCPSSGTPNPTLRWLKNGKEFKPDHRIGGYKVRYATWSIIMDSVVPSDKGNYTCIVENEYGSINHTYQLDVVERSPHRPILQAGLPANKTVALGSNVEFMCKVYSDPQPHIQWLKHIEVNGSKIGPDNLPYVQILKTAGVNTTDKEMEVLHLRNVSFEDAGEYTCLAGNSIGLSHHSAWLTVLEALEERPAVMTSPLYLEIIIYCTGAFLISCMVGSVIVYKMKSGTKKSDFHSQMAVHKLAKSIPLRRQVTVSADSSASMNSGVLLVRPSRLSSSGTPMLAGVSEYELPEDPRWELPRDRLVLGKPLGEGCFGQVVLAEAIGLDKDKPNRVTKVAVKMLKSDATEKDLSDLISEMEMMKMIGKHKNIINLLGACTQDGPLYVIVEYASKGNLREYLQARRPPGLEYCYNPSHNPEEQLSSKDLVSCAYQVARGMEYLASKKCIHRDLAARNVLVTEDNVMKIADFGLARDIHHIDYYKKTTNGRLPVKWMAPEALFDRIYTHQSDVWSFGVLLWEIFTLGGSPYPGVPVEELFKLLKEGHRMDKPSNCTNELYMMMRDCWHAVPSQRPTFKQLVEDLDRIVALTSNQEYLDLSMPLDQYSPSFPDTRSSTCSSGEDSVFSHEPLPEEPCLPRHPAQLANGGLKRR

[5] = target: Epidermal growth factor receptor (Homo sapiens, UniProt P00533)
Chain of Epidermal growth factor receptor (P00533 whole entry): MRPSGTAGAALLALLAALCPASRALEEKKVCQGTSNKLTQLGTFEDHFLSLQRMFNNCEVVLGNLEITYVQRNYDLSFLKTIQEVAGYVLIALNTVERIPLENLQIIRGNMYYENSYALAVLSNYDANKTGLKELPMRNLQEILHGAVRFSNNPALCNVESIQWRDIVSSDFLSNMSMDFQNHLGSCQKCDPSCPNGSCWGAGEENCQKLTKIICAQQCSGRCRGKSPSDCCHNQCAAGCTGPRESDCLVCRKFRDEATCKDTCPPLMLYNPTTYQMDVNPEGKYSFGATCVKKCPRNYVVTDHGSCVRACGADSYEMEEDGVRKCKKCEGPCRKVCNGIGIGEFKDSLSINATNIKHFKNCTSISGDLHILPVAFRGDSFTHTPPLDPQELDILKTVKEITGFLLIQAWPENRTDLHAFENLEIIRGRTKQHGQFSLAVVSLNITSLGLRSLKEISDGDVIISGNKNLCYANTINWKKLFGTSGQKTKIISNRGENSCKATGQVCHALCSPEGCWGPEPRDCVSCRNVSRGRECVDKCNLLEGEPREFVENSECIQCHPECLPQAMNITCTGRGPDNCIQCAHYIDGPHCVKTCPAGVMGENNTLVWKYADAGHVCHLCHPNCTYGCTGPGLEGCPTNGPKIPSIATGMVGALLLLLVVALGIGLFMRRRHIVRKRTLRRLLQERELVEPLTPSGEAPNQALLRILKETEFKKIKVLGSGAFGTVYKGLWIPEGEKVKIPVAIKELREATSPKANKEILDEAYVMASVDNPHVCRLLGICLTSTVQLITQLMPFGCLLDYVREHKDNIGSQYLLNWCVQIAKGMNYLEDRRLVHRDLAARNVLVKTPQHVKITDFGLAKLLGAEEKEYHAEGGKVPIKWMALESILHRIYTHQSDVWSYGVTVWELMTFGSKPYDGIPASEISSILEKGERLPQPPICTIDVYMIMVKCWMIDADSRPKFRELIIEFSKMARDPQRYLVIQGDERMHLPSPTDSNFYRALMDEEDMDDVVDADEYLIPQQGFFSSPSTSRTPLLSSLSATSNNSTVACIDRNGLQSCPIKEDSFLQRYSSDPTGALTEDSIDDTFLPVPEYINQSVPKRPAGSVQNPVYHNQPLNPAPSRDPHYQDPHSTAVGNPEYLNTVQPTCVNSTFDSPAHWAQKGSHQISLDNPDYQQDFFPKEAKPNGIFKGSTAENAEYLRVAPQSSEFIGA

[6] = tested on: HUVEC; test: Cytotoxicity against HUVEC cells; assay type: cell-based; conditions: human
How it was run: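 Cytotoxicity was taken from HUVEC proliferation run without rhFGF-2 stimulation, and the value was reported as the minimum cytotoxic concentration.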

[7] = tested on: HUVEC; test: Antiangiogenic activity in HUVEC cells assessed incomplete narrow tube formation after 4 hrs by tube formation assay; assay type: functional, cell-based; conditions: Homo sapiens
How it was run: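 HUVEC seeded onto wells coated with Matrigel, with compound present at 1, 3, 10 and 25 μM; FGF-2-stimulated and untreated controls included. After 4 h at 37 °C, cultures were fixed with glutaraldehyde and the length of the capillary-like tubes was measured. Data are means + SD of four wells from a representative experiment.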

[8] = tested on: HUVEC; test: Inhibition of recombinant human FGF2-induced ERK phosphorylation in HUVEC cells by Western blot; assay type: cell-based
[9] = target: c-Jun N-terminal kinase, JNK (Homo sapiens) (UniProt P45983+P53779+P45984); test: Inhibition of recombinant human FGF2-induced JNK phosphorylation in HUVEC cells by Western blot; assay type: cell-based
[10] = target: RAC-alpha serine/threonine-protein kinase (Homo sapiens) (UniProt P31749); test: Inhibition of recombinant human FGF2-induced AKT phosphorylation in HUVEC cells by Western blot; assay type: cell-based
Chain of RAC-alpha serine/threonine-protein kinase (Homo sapiens) (P31749 whole entry): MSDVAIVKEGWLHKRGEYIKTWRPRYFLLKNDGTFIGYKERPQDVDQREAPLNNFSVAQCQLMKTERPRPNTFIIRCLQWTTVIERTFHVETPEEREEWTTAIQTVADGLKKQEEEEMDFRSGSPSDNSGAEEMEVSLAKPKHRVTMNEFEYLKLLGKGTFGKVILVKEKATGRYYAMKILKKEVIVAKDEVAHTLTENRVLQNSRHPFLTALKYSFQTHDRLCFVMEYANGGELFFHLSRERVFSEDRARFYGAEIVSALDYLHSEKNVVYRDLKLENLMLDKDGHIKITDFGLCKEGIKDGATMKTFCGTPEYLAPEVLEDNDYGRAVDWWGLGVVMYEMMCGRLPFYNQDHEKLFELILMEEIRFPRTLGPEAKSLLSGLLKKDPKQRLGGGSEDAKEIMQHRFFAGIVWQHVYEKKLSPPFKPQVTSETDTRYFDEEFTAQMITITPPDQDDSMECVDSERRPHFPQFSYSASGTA

Row | Compound | minimal effective concentration [1] | IC50 [3] | IC50 [1] | Activity [6] | other results
1 | Cc1[nH]c(/C=C2\C(=O)Nc3ccc(C(=O)NNc4ccccc4Cl)cc32)c(C)c1CCC(=O)O | 50 µM | – | – | – | –
2 | COc1cc(OC)cc(-c2ccc3c(c2)NC(=O)/C3=C\c2[nH]c(C)c(CCC(=O)O)c2C)c1 | – | 780 nM | 18200 nM | – | IC50 [2]: 930 nM; IC50 [4]: 520 nM; IC50 [5]: > 100000 nM
3 | Cc1[nH]c(/C=C2\C(=O)Nc3ccc(C(=O)NNc4ccc(C#N)cc4)cc32)c(C)c1CCC(=O)O | > 50 µM | – | – | 50 µM | –
4 | Cc1[nH]c(/C=C2\C(=O)Nc3ccccc32)c(C)c1CCC(=O)O [ORANTINIB] | 10 µM | 50 nM | > 50000 nM | – | –
5 | Cc1[nH]c(/C=C2\C(=O)Nc3ccc(C(=O)NNc4ccccc4[N+](=O)[O-])cc32)c(C)c1CCC(=O)O | 50 µM | – | – | 50 µM | –
6 | Cc1[nH]c(/C=C2\C(=O)Nc3ccc(C(=O)NNc4ccc(C(F)(F)F)cc4)cc32)c(C)c1CCC(=O)O | 50 µM | – | – | 50 µM | –
7 | Cc1[nH]c(/C=C2\C(=O)Nc3ccc(C(=O)NNc4ccccc4)cc32)c(C)c1CCC(=O)O | 10 µM | 40 nM | 27400 nM | 50 µM | IC50 [2]: 70 nM; Activity [7]: Dose-dependent effect; IC50 [4]: 100 nM; Activity [8]: Active; Activity [9]: Active; Activity [10]: Active; IC50 [5]: 3480 nM
